# Laboratory results taken from ChEMBL document CHEMBL4433236, “Synthesis and structure activity relationships of a series of 4-amino-1H-pyrazoles as covalent inhibitors of CDK14” (Bioorg Med Chem Lett, 2019).
# Calls of active or inactive are those of the source. No cut-off for these calls is given here.
# What was measured:
# [1] = biological target: Cyclin-dependent kinase 17 (Homo sapiens) (UniProt Q00537); test: Inhibition of CDK17 in human HCT116 cells at 1 uM incubated for 4 hrs by KINATIV live cell profiling protocol based assay
# Cyclin-dependent kinase 17 (Homo sapiens), sequence (Q00537 whole entry, looked up): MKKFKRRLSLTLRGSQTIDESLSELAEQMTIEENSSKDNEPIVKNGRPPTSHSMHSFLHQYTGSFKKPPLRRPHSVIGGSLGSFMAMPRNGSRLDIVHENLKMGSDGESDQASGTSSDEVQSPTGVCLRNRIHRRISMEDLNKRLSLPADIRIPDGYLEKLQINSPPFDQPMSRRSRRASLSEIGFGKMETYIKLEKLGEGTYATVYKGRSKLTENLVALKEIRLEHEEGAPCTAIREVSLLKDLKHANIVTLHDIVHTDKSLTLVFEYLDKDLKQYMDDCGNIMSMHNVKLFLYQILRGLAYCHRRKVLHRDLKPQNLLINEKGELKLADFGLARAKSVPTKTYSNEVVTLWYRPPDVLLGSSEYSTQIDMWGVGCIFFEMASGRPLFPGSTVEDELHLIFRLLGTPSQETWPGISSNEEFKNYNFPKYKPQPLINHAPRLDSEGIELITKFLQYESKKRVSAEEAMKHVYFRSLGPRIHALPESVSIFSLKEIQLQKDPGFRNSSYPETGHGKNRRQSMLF
# Summary of the method: (§1)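 Cellular kinase selectivity was profiled on the KiNativ platform, with compounds tested at 1 μM.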
# HCT-116 = test: Antiproliferative activity against human HCT116 cells assessed as reduction in cell viability after 72 hrs by cell titer glo-based luminescence assay; assay type: functional; conditions: HCT-116, 72 h
# CDK2/Cyclin-Y = CDK2/Cyclin-Y (Homo sapiens, UniProt P24941+Q8ND76); test: Inhibition of recombinant NanoLuc-tagged CDK2/cyclin Y expressed in human HCT116 cells at 1 uM incubated for 20 to 24 hrs by NanoBRET assay; assay type: cell-based
# [2] = biological target: Cyclin-dependent kinase 16 (Homo sapiens) (UniProt Q00536); test: Inhibition of CDK16 in human HCT116 cells at 1 uM incubated for 4 hrs by KINATIV live cell profiling protocol based assay; summary of the method: as §1
# Cyclin-dependent kinase 16 (Homo sapiens), sequence (Q00536 whole entry): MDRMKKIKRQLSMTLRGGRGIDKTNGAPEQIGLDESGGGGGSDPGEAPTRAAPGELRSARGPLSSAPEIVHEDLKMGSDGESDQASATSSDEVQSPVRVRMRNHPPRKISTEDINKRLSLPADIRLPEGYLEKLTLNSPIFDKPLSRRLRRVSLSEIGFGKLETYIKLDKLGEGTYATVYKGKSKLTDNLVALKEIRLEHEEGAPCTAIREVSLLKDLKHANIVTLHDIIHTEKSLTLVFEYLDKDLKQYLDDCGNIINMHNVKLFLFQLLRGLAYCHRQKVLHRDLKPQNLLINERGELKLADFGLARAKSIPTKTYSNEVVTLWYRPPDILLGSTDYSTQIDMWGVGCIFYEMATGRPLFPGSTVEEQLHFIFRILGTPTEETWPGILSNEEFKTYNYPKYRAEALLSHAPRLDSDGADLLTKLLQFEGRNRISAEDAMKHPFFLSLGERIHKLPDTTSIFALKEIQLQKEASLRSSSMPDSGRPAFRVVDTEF
# [3] = biological target: Cyclin-dependent kinase 18 (Homo sapiens) (UniProt Q07002); test: Inhibition of CDK18 in human HCT116 cells at 1 uM incubated for 4 hrs by KINATIV live cell profiling protocol based assay; summary of the method: as §1
# Cyclin-dependent kinase 18 (Homo sapiens), sequence (Q07002 whole entry): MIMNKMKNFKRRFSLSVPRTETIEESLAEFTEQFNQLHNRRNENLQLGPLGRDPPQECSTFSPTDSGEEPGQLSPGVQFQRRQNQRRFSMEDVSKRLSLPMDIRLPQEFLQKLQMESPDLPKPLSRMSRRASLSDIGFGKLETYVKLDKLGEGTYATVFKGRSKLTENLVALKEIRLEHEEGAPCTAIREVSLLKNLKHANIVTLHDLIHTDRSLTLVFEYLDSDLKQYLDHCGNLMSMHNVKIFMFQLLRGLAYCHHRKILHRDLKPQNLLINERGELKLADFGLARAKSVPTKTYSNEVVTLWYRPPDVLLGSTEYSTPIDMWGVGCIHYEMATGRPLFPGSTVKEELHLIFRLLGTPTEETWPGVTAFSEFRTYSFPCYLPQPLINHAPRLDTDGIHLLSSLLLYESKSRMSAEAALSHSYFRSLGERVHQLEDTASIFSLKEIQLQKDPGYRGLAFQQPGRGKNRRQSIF
# [4] = biological target: Cyclin-dependent kinase 14/Cyclin-Y (Homo sapiens, UniProt O94921); test: Inhibition of recombinant GST-tagged human full length CDK14/cyclin Y (2 to end residues) preincubated for 30 mins by Lantha screen eu binding assay; assay type: protein-complex assay
# Cyclin-dependent kinase 14/Cyclin-Y, sequence (O94921 whole entry): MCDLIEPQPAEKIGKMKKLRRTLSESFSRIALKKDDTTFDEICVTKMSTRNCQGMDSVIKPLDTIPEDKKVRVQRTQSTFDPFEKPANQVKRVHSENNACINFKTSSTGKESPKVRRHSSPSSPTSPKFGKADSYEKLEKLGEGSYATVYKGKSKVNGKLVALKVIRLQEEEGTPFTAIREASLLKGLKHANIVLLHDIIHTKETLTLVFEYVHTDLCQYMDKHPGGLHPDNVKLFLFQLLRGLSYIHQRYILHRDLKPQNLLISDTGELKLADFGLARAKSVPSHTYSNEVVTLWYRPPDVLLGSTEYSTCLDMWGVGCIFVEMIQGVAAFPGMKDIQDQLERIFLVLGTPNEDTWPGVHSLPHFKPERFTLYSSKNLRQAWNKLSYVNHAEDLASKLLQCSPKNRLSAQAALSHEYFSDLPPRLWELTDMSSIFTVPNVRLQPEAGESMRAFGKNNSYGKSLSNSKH
# Cyclin-dependent kinase 14/Cyclin-Y, sequence (Q8ND76 whole entry, further chain): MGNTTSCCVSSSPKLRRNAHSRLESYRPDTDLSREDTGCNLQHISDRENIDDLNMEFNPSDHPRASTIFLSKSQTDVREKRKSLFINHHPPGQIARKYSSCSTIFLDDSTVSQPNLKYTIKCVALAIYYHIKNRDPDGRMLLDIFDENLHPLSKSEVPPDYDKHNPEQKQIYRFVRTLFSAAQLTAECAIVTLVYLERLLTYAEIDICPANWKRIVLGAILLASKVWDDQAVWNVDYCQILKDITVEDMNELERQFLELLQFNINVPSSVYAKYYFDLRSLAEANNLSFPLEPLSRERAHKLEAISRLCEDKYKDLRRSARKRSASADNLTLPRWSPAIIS
# Summary of the method: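 CDK14 binding was measured in a LanthaScreen binding assay. IC50 is the average of three replicates, reported ± standard error.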
# [5] = biological target: T1, Cyclin-dependent kinase 14 (Homo sapiens, UniProt O94921); test: Inhibition of FLAG-tagged CDK14 (unknown origin) expressed in human HEK293 cells assessed as blocking of CDK14 pulldown at 500 to 1000 nM incubated for 4 hrs by biotinylated JNK-IN- based pull down assay; assay type: cell-based
# T1 sequence (O94921 whole entry): as the sequence (O94921 whole entry) above
# Summary of the method: (§2)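 Cells were treated with compound at various doses for 4 h and then lysed. Lysates were incubated with biotinylated JNK-IN-7 and captured on streptavidin-coated beads. CDK14 capture was detected by western blot.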
# [6] = biological target: T1, Cyclin-dependent kinase 14; test: Inhibition of FLAG-tagged CDK14 (unknown origin) expressed in human HEK293 cells assessed as blocking of CDK14 pulldown incubated for 4 hrs by biotinylated JNK-IN- based pull down assay; assay type: cell-based; summary of the method: as §2
# [7] = biological target: T1, Cyclin-dependent kinase 14; test: Inhibition of FLAG-tagged CDK14 (unknown origin) expressed in human HEK293 cells assessed as blocking of CDK14 pulldown up to 1000 nM incubated for 4 hrs by biotinylated JNK-IN- based pull down assay; assay type: cell-based; summary of the method: as §2
IC50 (HCT-116) [µM],IC50 [4] [µM],IC50 [6] [µM],Structure (SMILES),also measured
,> 1,,C=CC(=O)Nc1cccc(C(=O)Nc2ccc(NC(=O)c3n[nH]cc3NC(=O)c3c(Cl)cccc3Cl)c(C)c2)c1,
0.032,0.045,,C=CC(=O)Nc1cccc(C(=O)N2CCC(NC(=O)c3n[nH]cc3NC(=O)c3c(Cl)cccc3Cl)CC2)c1,inhibition [5]: Active
0.038,,1,CN(C)C/C=C/C(=O)Nc1cccc(C(=O)Nc2ccc(NC(=O)c3n[nH]cc3NC(=O)c3c(Cl)cccc3Cl)cc2)c1,inhibition [5]: Active
0.32,> 1,,Cc1cc(NC(=O)c2cccc(NC(=O)/C=C/CN(C)C)c2)ccc1NC(=O)c1n[nH]cc1NC(=O)c1c(Cl)cccc1Cl,
> 10,0.041,> 1,CN(C)CC/C=C/C(=O)Nc1ccc(S(=O)(=O)N2CC[C@@H](NC(=O)c3n[nH]cc3NC(=O)c3c(Cl)cccc3Cl)C2)cc1,inhibition [7]: Active
0.44,0.003,1,CN(C)C/C=C/C(=O)Nc1cccc(S(=O)(=O)N2CCC(NC(=O)c3n[nH]cc3NC(=O)c3ccccc3)CC2)c1,

Structure (SMILES),IC50 (HCT-116) [µM],IC50 [4] [µM],IC50 [6] [µM],also measured
CN(C)C/C=C/C(=O)Nc1cccc(S(=O)(=O)N2CCC(NC(=O)c3n[nH]cc3NC(=O)c3c(Cl)cc(Cl)cc3Cl)CC2)c1,1.14 to 5.9,,,inhibition [1]: > 75%; IC50 (CDK2/Cyclin-Y): 0.256 µM; inhibition [2]: > 90%; inhibition [3]: > 75%
